Experimental data as given in ChEMBL document CHEMBL1156308 (J Med Chem, 2010).

How the values were obtained:
Assay type in all cases: ADME, organism-based
[1] = Biodistribution in baboon heart at 85 mg, iv after 60 mins; conditions: papio hamadryas, read-out: Drug uptake
[2] = Biodistribution in baboon lung at 85 mg, iv after 60 mins; conditions: papio hamadryas, read-out: Drug uptake
[3] = Biodistribution in baboon kidney cortex at 85 mg, iv after 60 mins; conditions: papio hamadryas, read-out: Drug uptake
[4] = Biodistribution in baboon kidney medulla at 85 mg, iv after 60 mins; conditions: papio hamadryas, read-out: Drug uptake
Procedure, shortened: (§1)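 The [11C]-labeled drug was given as an i.v. micro dose via a radial arm vein to anesthetized baboons (ketamine 10 mg/kg i.m.; O2/N2O/isoflurane 1–4%), then torso PET. Organ TACs came from manually drawn ROIs and are reported as %ID/cc. µg/ml was estimated assuming a 5 mg/kg dose, a 17 kg baboon, and that the positron signal is intact drug.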

[5] = Biodistribution in baboon liver at 85 mg, iv after 60 mins; conditions: papio hamadryas, read-out: Drug uptake
[6] = Biodistribution in baboon plasma at 85 mg, iv after 60 mins; conditions: papio hamadryas, read-out: Drug uptake
Procedure, shortened: (§2)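 Anaesthetised baboons received [11C]-labelled drug i.v. (radial arm vein) by PET protocol. Arterial blood was drawn from a popliteal catheter every 5 s for 2 min, then at 2–90 min. Plasma activity is given as %ID/cc. µg/ml values were estimated from the human daily dose per kg scaled to a 17 kg baboon, assuming signal comes from intact drug.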

[7] = Biodistribution in baboon heart at 85 mg, iv after 90 mins; conditions: papio hamadryas, read-out: Drug uptake
[8] = Biodistribution in baboon lung at 85 mg, iv after 90 mins; conditions: papio hamadryas, read-out: Drug uptake
[9] = Biodistribution in baboon kidney cortex at 85 mg, iv after 90 mins; conditions: papio hamadryas, read-out: Drug uptake
[10] = Biodistribution in baboon kidney medulla at 85 mg, iv after 90 mins; conditions: papio hamadryas, read-out: Drug uptake; procedure, shortened: as §1
[11] = Biodistribution in baboon liver at 85 mg, iv after 90 mins; conditions: papio hamadryas, read-out: Drug uptake
[12] = Biodistribution in baboon plasma at 85 mg, iv after 90 mins; conditions: papio hamadryas, read-out: Drug uptake; procedure, shortened: as §2
[13] = Biodistribution in baboon whole brain at 85 mg, iv after 30 mins; conditions: papio hamadryas, read-out: Drug uptake
Procedure, shortened: (§3)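 Brain PET ran 90 min after i.v. [11C]-labelled drug in anaesthetised baboons. Whole-brain regions of interest gave time-activity curves in %ID/cc. µg/ml values were estimated from baboon weight (17 kg) and the recommended human daily dose per kg, assuming signal comes from intact drug.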

[14] = Biodistribution in baboon whole brain at 85 mg, iv after 60 mins; conditions: papio hamadryas, read-out: Drug uptake; procedure, shortened: as §3
[15] = Biodistribution in baboon whole brain at 85 mg, iv after 90 mins; conditions: papio hamadryas, read-out: Drug uptake; procedure, shortened: as §3
[16] = Biodistribution in baboon heart at 85 mg, iv after 15 mins; conditions: papio hamadryas, read-out: Drug uptake
[17] = Biodistribution in baboon lung at 85 mg, iv after 15 mins; conditions: papio hamadryas, read-out: Drug uptake
[18] = Biodistribution in baboon kidney cortex at 85 mg, iv after 15 mins; conditions: papio hamadryas, read-out: Drug uptake
[19] = Biodistribution in baboon kidney medulla at 85 mg, iv after 15 mins; conditions: papio hamadryas, read-out: Drug uptake; procedure, shortened: as §1
[20] = Biodistribution in baboon liver at 85 mg, iv after 15 mins; conditions: papio hamadryas, read-out: Drug uptake
[21] = Biodistribution in baboon plasma at 85 mg, iv after 15 mins; conditions: papio hamadryas, read-out: Drug uptake
Procedure, shortened: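 Anesthetised baboons (ketamine 10 mg/kg i.m.; oxygen, nitrous oxide and isoflurane 1–4% during scanning) got a micro dose of [11C]-labelled drug i.v. via a radial arm vein; arterial blood was sampled serially over 90 min. Plasma %ID/cc was converted to µg/ml from the listed dose over a 17 kg baboon, assuming the signal is intact drug.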

[22] = Biodistribution in baboon heart at 85 mg, iv after 30 mins; conditions: papio hamadryas, read-out: Drug uptake
[23] = Biodistribution in baboon lung at 85 mg, iv after 30 mins; conditions: papio hamadryas, read-out: Drug uptake
[24] = Biodistribution in baboon kidney cortex at 85 mg, iv after 30 mins; conditions: papio hamadryas, read-out: Drug uptake
[25] = Biodistribution in baboon kidney medulla at 85 mg, iv after 30 mins; conditions: papio hamadryas, read-out: Drug uptake; procedure, shortened: as §1
[26] = Biodistribution in baboon liver at 85 mg, iv after 30 mins; conditions: papio hamadryas, read-out: Drug uptake
[27] = Biodistribution in baboon plasma at 85 mg, iv after 30 mins; conditions: papio hamadryas, read-out: Drug uptake; procedure, shortened: as §2
[28] = Biodistribution in mouse whole brain at 10 mg/kg, sc after 30 mins; set-up: dose 10 mg/kg, route subcutaneous; conditions: read-out: Drug uptake
[29] = Biodistribution in mouse whole brain at 10 mg/kg, sc after 60 mins; set-up: dose 10 mg/kg, route subcutaneous; conditions: read-out: Drug uptake

Structure (SMILES): NN[11C](=O)c1ccncc1
- concentration at 1 h [1]: 3740 ng/mL
- concentration at 1 h [2]: 4420 ng/mL
- concentration at 1 h [3]: 7720 ng/mL
- concentration at 1 h [4]: 16400 ng/mL
- concentration at 1 h [5]: 7640 ng/mL
- concentration at 1 h [6]: 2050 ng/mL
- concentration at 1.5 h [7]: 4150 ng/mL
- concentration at 1.5 h [8]: 4190 ng/mL
- concentration at 1.5 h [9]: 8540 ng/mL
- concentration at 1.5 h [10]: 14700 ng/mL
- concentration at 1.5 h [11]: 6910 ng/mL
- concentration at 1.5 h [12]: 1620 ng/mL
- concentration at 0.5 h [13]: 2540 ng/mL
- concentration at 1 h [14]: 2110 ng/mL
- concentration at 1.5 h [15]: 1750 ng/mL
- concentration at 0.25 h [16]: 8720 ng/mL
- concentration at 0.25 h [17]: 7720 ng/mL
- concentration at 0.25 h [18]: 15100 ng/mL
- concentration at 0.25 h [19]: 18900 ng/mL
- concentration at 0.25 h [20]: 12500 ng/mL
- concentration at 0.25 h [21]: 3760 ng/mL
- concentration at 0.5 h [22]: 6130 ng/mL
- concentration at 0.5 h [23]: 6090 ng/mL
- concentration at 0.5 h [24]: 9260 ng/mL
- concentration at 0.5 h [25]: 15400 ng/mL
- concentration at 0.5 h [26]: 9710 ng/mL
- concentration at 0.5 h [27]: 2960 ng/mL

Structure (SMILES): NN[14C](=O)c1ccncc1
- concentration at 0.5 h [28]: 4400 ng/g
- concentration at 1 h [29]: 3200 ng/g
